Data as given in ChEMBL document CHEMBL1123538, “Inhibitors of human purine nucleoside phosphorylase. Synthesis, purine nucleoside phosphorylase inhibition, and T-cell cytotoxicity of 2,5-diaminothiazolo[5,4-d]pyrimidin-7(6H)-one and 2,5-diaminothiazolo[4,5-d]pyrimidin-7(6H)-one. Two thio isosteres of 8-aminoguanine” (J Med Chem, 1986).

Tests used:
Homo sapiens [1] = species: Homo sapiens; assay: Cytotoxicity was evaluated against human MGL-8 B -lymphoblasts (Presence of 10 uM 2'-deoxyguanosine (W/GdR)); type: functional; settings: MGL8
Summary of the method: (§1)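 Cell growth measured as [3H]thymidine uptake. Lines kept in RPMI 1640 with 10% heat-inactivated fetal calf serum, L-glutamine and penicillin-streptomycin; assay run in RPMI 1640 plus 10% heat-inactivated horse serum.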

Homo sapiens [2] = species: Homo sapiens; assay: Cytotoxicity was evaluated against human MGL-8 B -lymphoblasts (absence of 10 uM 2'-deoxyguanosine (Wo/GdR)); type: functional; settings: MGL8; summary of the method: as §1
MOLT-4 [3] = assay: Cytotoxicity was evaluated against human MOLT-4 T-lymphoblasts (absence of 10 uM 2'-deoxyguanosine (Wo/GdR)); type: functional, cell-based; summary of the method: as §1
MOLT-4 [4] = assay: Cytotoxicity was evaluated against human MOLT-4 T-lymphoblasts (presence of 10 uM 2'-deoxyguanosine (W/GdR)); type: functional, cell-based; summary of the method: as §1
[5] = target: T1, Purine nucleoside phosphorylase (Homo sapiens, UniProt P00491); assay: Compound was evaluated for 50% inhibition of purine nucleoside phosphorylase activity by was measured by the conversion of [8-14C]-inosine to [8-14C]-hypoxanthine; type: functional
T1 sequence (P00491 whole entry): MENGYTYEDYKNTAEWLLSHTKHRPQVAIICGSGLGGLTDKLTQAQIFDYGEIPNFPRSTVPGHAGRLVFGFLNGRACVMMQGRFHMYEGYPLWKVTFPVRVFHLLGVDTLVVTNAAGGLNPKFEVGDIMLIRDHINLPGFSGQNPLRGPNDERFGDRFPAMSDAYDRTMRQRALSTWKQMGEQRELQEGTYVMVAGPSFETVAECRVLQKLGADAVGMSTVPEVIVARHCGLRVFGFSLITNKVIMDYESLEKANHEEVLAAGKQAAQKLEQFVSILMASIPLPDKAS

Row | Compound | IC50 (Homo sapiens [1]) | IC50 (Homo sapiens [2]) | IC50 (MOLT-4 [3]) | IC50 (MOLT-4 [4]) | IC50 [5]
1 | Nc1nc2[nH]c(N)nc2c(=O)[nH]1 [8-AMINOGUANINE] | > 500 µM | > 500 µM | ~400 µM | 2.35 µM | 1.55 µM
2 | Nc1nc2nc(N)sc2c(=O)[nH]1 | > 50 µM | > 50 µM | > 50 µM | > 50 µM | ~330 µM
3 | Nc1nc2sc(N)nc2c(=O)[nH]1 | > 50 µM | > 50 µM | > 50 µM | > 50 µM | 142 µM
4 | Nc1nc(O)c2nc(N)n([C@@H]3O[C@H](CO)[C@@H](O)[C@H]3O)c2n1 | > 500 µM | > 500 µM | ~500 µM | 3.25 µM | –
